# Test system: Fibroblast
# Experiment: Multiplex assay against human fibroblast
# Format: toxicity, cell-based
# Summary of the method: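 Imaging took place on a CQ1 microscope at 37°C and 5% CO2 once compound had been added to live cells stained at seeding with Hoechst33342, BioTracker Green Microtubule Cytoskeleton Dye, MitoTracker Red and Annexin V Alexa Fluor 680. CellPathfinder machine-learning gating classed cells as Hoechst high-intensity objects or normal cells, classed normal cells as having healthy, pyknosed or fragmented nuclei, and classed pyknosed cells as mitotic or apoptotic. Tubulin, mitochondrial-mass and membrane-permeability phenotypes are per cents of the healthy-nucleus cells.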
# [1] = 12 h, 1 µM, compound concentration 1 uM, replicate 1
# [2] = 12 h, 1 µM, compound concentration 1 uM, replicate 2
# [3] = 12 h, 10 µM, compound concentration 10 uM, replicate 1
# [4] = 12 h, 10 µM, compound concentration 10 uM, replicate 2
# [5] = 24 h, 1 µM, compound concentration 1 uM, replicate 1
# [6] = 24 h, 1 µM, compound concentration 1 uM, replicate 2
# [7] = 24 h, 10 µM, compound concentration 10 uM, replicate 1
# [8] = 24 h, 10 µM, compound concentration 10 uM, replicate 2
# [9] = 48 h, 1 µM, compound concentration 1 uM, replicate 1
# [10] = 48 h, 1 µM, compound concentration 1 uM, replicate 2
# [11] = 48 h, 10 µM, compound concentration 10 uM, replicate 1
# [12] = 48 h, 10 µM, compound concentration 10 uM, replicate 2
smiles,measurement,setting,value
CC(C)COc1ccc(CNC(=O)N(Cc2ccc(F)cc2)C2CCN(C)CC2)cc1 [PIMAVANSERIN],Population Apoptotic (%),[1],65%
same,Population Fragmented Nuclei (%),[1],24%
same,Population Healthy Nuclei (%),[1],62%
same,Population Hoechst High Intensity Objects (%),[1],0%
same,Population Membrane Permeable-Phenotype (%),[1],0%
same,Population Mitochondria Different-Phenotype (%),[1],12%
same,Population Mitotic Cells (%),[1],34%
same,Population Normal (%),[1],100%
same,Population Pyknosed Nuclei (%),[1],12%
same,Population Tubulin-Different-Phenotype (%),[1],35%
same,Total Cell Count,[1],179
same,Population Apoptotic (%),[2],61%
same,Population Fragmented Nuclei (%),[2],40%
same,Population Healthy Nuclei (%),[2],42%
same,Population Hoechst High Intensity Objects (%),[2],1%
same,Population Membrane Permeable-Phenotype (%),[2],7%
same,Population Mitochondria Different-Phenotype (%),[2],4%
same,Population Mitotic Cells (%),[2],38%
same,Population Normal (%),[2],98%
same,Population Pyknosed Nuclei (%),[2],16%
same,Population Tubulin-Different-Phenotype (%),[2],82%
same,Total Cell Count,[2],160
same,Population Apoptotic (%),[3],56%
same,Population Fragmented Nuclei (%),[3],18%
same,Population Healthy Nuclei (%),[3],65%
same,Population Hoechst High Intensity Objects (%),[3],1%
same,Population Membrane Permeable-Phenotype (%),[3],0%
same,Population Mitochondria Different-Phenotype (%),[3],42%
same,Population Mitotic Cells (%),[3],43%
same,Population Normal (%),[3],98%
same,Population Pyknosed Nuclei (%),[3],16%
same,Population Tubulin-Different-Phenotype (%),[3],93%
same,Total Cell Count,[3],185
same,Population Apoptotic (%),[4],51%
same,Population Fragmented Nuclei (%),[4],31%
same,Population Healthy Nuclei (%),[4],42%
same,Population Hoechst High Intensity Objects (%),[4],4%
same,Population Membrane Permeable-Phenotype (%),[4],2%
same,Population Mitochondria Different-Phenotype (%),[4],32%
same,Population Mitotic Cells (%),[4],48%
same,Population Normal (%),[4],95%
same,Population Pyknosed Nuclei (%),[4],26%
same,Population Tubulin-Different-Phenotype (%),[4],81%
same,Population Apoptotic (%),[5],60%
same,Population Fragmented Nuclei (%),[5],21%
same,Population Healthy Nuclei (%),[5],65%
same,Population Hoechst High Intensity Objects (%),[5],2%
same,Population Membrane Permeable-Phenotype (%),[5],1%
same,Population Mitochondria Different-Phenotype (%),[5],5%
same,Population Mitotic Cells (%),[5],39%
same,Population Normal (%),[5],97%
same,Population Pyknosed Nuclei (%),[5],12%
same,Population Tubulin-Different-Phenotype (%),[5],47%
same,Total Cell Count,[5],186
same,Population Apoptotic (%),[6],52%
same,Population Fragmented Nuclei (%),[6],39%
same,Population Healthy Nuclei (%),[6],46%
same,Population Membrane Permeable-Phenotype (%),[6],4%
same,Population Mitochondria Different-Phenotype (%),[6],9%
same,Population Mitotic Cells (%),[6],47%
same,Population Pyknosed Nuclei (%),[6],13%
same,Population Tubulin-Different-Phenotype (%),[6],76%
same,Total Cell Count,[6],157
same,Population Apoptotic (%),[7],83%
same,Population Fragmented Nuclei (%),[7],13%
same,Population Healthy Nuclei (%),[7],67%
same,Population Hoechst High Intensity Objects (%),[7],4%
same,Population Membrane Permeable-Phenotype (%),[7],0%
same,Population Mitochondria Different-Phenotype (%),[7],41%
same,Population Mitotic Cells (%),[7],16%
same,Population Normal (%),[7],95%
same,Population Pyknosed Nuclei (%),[7],18%
same,Population Tubulin-Different-Phenotype (%),[7],92%
same,Total Cell Count,[7],170
same,Population Apoptotic (%),[8],69%
same,Population Fragmented Nuclei (%),[8],27%
same,Population Healthy Nuclei (%),[8],50%
same,Population Hoechst High Intensity Objects (%),[8],8%
same,Population Membrane Permeable-Phenotype (%),[8],3%
same,Population Mitochondria Different-Phenotype (%),[8],38%
same,Population Mitotic Cells (%),[8],30%
same,Population Normal (%),[8],91%
same,Population Pyknosed Nuclei (%),[8],21%
same,Population Tubulin-Different-Phenotype (%),[8],96%
same,Total Cell Count,[8],167
same,Population Apoptotic (%),[9],88%
same,Population Fragmented Nuclei (%),[9],27%
same,Population Healthy Nuclei (%),[9],62%
same,Population Hoechst High Intensity Objects (%),[9],3%
same,Population Membrane Permeable-Phenotype (%),[9],1%
same,Population Mitochondria Different-Phenotype (%),[9],3%
same,Population Mitotic Cells (%),[9],11%
same,Population Normal (%),[9],96%
same,Population Pyknosed Nuclei (%),[9],9%
same,Population Tubulin-Different-Phenotype (%),[9],45%
same,Total Cell Count,[9],204
same,Population Apoptotic (%),[10],52%
same,Population Fragmented Nuclei (%),[10],44%
same,Population Healthy Nuclei (%),[10],44%
same,Population Hoechst High Intensity Objects (%),[10],5%
same,Population Membrane Permeable-Phenotype (%),[10],4%
same,Population Mitochondria Different-Phenotype (%),[10],12%
same,Population Mitotic Cells (%),[10],47%
same,Population Normal (%),[10],94%
same,Population Pyknosed Nuclei (%),[10],10%
same,Population Tubulin-Different-Phenotype (%),[10],64%
same,Total Cell Count,[10],167
same,Population Apoptotic (%),[11],92%
same,Population Fragmented Nuclei (%),[11],15%
same,Population Healthy Nuclei (%),[11],67%
same,Population Hoechst High Intensity Objects (%),[11],12%
same,Population Membrane Permeable-Phenotype (%),[11],0%
same,Population Mitochondria Different-Phenotype (%),[11],44%
same,Population Mitotic Cells (%),[11],8%
same,Population Normal (%),[11],87%
same,Population Pyknosed Nuclei (%),[11],17%
same,Population Tubulin-Different-Phenotype (%),[11],91%
same,Total Cell Count,[11],163
same,Population Apoptotic (%),[12],75%
same,Population Fragmented Nuclei (%),[12],30%
same,Population Healthy Nuclei (%),[12],53%
same,Population Hoechst High Intensity Objects (%),[12],6%
same,Population Membrane Permeable-Phenotype (%),[12],3%
same,Population Mitochondria Different-Phenotype (%),[12],41%
same,Population Mitotic Cells (%),[12],25%
same,Population Normal (%),[12],93%
same,Population Pyknosed Nuclei (%),[12],16%
same,Population Tubulin-Different-Phenotype (%),[12],92%
same,Total Cell Count,[12],159
